The text below walks through data of ChEMBL document CHEMBL1152541, “Staurosporine tethered peptide ligands that target cAMP-dependent protein kinase (PKA): optimization and selectivity profiling” (Bioorg Med Chem, 2009).

Assay [1] addresses T1, Serine/threonine-protein kinase DCLK1 (Homo sapiens) (UniProt O15075).
T1 sequence (whole entry): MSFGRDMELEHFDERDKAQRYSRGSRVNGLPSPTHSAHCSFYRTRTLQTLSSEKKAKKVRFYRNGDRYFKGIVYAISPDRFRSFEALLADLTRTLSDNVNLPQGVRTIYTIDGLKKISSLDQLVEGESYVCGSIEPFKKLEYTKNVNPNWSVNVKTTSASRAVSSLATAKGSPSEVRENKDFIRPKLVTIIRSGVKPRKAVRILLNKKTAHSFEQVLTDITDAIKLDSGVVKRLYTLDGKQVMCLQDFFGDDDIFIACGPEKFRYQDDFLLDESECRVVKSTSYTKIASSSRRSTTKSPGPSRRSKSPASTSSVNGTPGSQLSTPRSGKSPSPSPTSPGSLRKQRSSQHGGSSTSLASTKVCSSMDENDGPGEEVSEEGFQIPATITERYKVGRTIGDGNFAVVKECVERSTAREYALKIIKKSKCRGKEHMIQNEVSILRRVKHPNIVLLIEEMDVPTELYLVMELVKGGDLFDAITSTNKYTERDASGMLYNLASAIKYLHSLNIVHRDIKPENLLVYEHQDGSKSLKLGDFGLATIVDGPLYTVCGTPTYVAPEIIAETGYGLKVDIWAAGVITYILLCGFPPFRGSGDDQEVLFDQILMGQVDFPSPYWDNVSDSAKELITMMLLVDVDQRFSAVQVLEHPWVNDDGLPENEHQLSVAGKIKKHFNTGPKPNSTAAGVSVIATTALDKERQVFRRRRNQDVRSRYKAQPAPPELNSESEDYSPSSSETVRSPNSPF
Description: Binding affinity to human DCAMKL1 at 500 nM by cell-based competition binding assay relative to control in presence of DTT. An outline of the steps: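 Commercial (Ambit) competitive kinase-binding panel of 90 kinases measured the binding profile. Run under reducing conditions of 7.5 mM DTT. Binding is expressed relative to control.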

The test system of assay [2] is Mast/stem cell growth factor receptor Kit (Homo sapiens), P10721 [D816V]. Description: Binding affinity to human KIT D816V mutant at 500 nM by cell-based competition binding assay relative to control in presence of DTT. An outline of the steps:
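Competition binding screen (Ambit) across a panel of 90 kinases, scoring test ligand displacement of each kinase's binding relative to control. The screen ran under reducing conditions with 7.5 mM DTT.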

Assay [3] concerns the target T2, Activin receptor type-1B (Homo sapiens) (UniProt P36896).
T2 sequence (whole entry): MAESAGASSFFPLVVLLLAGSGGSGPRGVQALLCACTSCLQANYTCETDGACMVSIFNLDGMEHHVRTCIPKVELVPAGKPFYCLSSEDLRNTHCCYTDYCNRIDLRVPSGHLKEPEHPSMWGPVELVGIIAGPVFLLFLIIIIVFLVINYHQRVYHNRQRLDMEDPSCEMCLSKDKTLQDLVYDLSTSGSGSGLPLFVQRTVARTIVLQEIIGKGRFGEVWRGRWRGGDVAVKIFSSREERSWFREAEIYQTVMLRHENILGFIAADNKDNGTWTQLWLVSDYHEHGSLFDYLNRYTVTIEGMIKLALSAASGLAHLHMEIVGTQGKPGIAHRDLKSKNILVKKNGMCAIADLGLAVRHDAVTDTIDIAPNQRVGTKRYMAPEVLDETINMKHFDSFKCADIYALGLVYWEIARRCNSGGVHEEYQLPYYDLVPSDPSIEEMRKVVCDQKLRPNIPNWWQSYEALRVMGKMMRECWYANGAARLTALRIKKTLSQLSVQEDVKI
Description: Binding affinity to human ACVR1B at 50 nM by cell-based competition binding assay relative to control in presence of DTT. An outline of the steps:
(§1)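 Kinase binding profiling ran on a commercial (Ambit) competitive binding screen against a panel of 90 kinases. The screen used reducing conditions with 7.5 mM DTT. To withstand the DTT, the bivalent ligand was tested as its amide isostere, with the disulfide replaced. A staurosporine derivative carrying a 3 β-alanine linker was run as the reference compound.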

For assay [4], the target named is ALK tyrosine kinase receptor (Homo sapiens) (UniProt Q9UM73). Description: Binding affinity to human ALK at 50 nM by cell-based competition binding assay relative to control in presence of DTT. An outline of the steps:
as §1

Assay [5] addresses T3, Bone morphogenetic protein receptor type-2 (Homo sapiens) (UniProt Q13873).
T3 sequence (whole entry): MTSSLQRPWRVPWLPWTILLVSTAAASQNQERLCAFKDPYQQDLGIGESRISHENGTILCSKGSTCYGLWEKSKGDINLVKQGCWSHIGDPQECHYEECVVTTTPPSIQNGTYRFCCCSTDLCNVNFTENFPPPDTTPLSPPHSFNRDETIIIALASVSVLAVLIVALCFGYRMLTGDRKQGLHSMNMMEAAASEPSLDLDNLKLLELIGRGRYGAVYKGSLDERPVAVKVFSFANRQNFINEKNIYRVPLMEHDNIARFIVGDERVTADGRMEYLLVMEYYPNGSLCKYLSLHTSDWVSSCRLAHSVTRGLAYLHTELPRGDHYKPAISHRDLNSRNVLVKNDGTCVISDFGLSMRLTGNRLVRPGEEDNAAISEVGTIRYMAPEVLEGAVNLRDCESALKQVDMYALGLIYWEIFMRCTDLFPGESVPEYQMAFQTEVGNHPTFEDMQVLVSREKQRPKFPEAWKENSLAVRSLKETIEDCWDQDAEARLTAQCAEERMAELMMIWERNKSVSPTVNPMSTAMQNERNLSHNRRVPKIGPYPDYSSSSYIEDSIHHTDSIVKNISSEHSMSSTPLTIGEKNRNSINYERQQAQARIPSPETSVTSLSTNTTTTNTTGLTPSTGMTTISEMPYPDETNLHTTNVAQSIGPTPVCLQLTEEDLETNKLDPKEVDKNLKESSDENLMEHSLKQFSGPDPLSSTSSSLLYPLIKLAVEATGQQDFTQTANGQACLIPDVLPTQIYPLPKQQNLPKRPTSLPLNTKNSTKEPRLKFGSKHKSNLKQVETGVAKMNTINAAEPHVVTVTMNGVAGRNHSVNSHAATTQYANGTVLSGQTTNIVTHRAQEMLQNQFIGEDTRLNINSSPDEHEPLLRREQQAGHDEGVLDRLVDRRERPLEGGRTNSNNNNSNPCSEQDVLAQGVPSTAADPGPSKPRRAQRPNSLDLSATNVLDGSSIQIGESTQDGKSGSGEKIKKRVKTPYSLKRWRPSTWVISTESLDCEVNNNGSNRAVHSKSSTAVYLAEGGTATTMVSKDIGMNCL
Description: Binding affinity to human BMPR2 at 50 nM by cell-based competition binding assay relative to control in presence of DTT. An outline of the steps: as §1

In assay [6] the target is Serine/threonine-protein kinase PAK 4 (Homo sapiens) (UniProt O96013). Description: Binding affinity to human PAK4 at 50 nM by cell-based competition binding assay relative to control in presence of DTT.
Serine/threonine-protein kinase PAK 4 (Homo sapiens), sequence (O96013 whole entry, looked up): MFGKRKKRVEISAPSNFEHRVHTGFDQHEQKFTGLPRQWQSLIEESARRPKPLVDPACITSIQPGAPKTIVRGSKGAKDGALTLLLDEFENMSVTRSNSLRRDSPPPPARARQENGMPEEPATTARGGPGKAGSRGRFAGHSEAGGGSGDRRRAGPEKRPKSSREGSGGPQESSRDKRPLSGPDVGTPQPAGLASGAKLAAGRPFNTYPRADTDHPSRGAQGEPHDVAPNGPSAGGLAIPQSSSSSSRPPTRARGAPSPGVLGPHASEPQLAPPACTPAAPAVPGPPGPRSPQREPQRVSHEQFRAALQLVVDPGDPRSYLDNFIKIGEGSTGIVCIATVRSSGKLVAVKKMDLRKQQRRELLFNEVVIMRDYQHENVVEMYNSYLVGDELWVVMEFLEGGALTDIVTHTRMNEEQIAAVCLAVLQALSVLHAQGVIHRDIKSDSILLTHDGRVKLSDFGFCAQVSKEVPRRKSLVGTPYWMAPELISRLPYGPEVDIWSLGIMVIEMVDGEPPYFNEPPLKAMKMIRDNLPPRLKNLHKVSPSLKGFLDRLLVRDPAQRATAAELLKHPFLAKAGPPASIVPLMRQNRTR
The target of assay [7] is Angiopoietin-1 receptor (Homo sapiens) (UniProt Q02763). Description: Binding affinity to human TIE2 at 50 nM by cell-based competition binding assay relative to control in presence of DTT.
Angiopoietin-1 receptor (Homo sapiens), sequence (Q02763 whole entry): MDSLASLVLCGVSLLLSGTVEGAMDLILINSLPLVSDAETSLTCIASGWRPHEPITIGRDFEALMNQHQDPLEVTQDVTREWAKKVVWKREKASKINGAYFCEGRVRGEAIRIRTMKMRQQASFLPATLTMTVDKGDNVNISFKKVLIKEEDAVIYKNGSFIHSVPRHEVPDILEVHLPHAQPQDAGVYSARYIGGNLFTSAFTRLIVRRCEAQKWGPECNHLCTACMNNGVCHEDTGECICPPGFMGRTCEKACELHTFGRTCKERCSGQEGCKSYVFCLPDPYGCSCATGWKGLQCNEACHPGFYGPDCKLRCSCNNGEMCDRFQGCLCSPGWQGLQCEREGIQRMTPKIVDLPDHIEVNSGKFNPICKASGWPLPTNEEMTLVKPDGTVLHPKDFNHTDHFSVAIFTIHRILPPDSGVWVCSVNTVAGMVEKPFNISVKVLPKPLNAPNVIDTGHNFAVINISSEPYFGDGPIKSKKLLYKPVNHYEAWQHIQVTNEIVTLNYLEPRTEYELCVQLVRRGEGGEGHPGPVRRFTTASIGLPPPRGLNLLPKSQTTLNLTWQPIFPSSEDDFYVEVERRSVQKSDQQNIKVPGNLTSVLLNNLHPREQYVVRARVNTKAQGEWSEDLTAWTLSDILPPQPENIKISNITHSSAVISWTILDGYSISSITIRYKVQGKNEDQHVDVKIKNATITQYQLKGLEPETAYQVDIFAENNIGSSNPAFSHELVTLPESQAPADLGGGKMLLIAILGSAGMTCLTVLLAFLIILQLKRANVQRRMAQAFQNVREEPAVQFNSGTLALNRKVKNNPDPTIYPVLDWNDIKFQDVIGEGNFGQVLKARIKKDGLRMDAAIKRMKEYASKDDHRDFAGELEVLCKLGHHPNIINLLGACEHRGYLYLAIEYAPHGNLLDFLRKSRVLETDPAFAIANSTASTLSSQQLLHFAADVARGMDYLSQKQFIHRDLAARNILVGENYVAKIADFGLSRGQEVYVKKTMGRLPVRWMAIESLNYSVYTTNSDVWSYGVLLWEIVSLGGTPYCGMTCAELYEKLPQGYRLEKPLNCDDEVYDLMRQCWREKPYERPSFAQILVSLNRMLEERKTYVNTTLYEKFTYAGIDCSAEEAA

*1 amine or outer side, *2 acyl side, *3 side chain or, on linkers, in order; H or OH if unused. Where a SMILES comes first, the peptide text is derived from it. Bridges are numbered along the chain shown (N, C = ends). [ ]: non-standard residue; d: D form. The star is where a group is joined. Staurosporine = CO[C@@H]1[C@H](N(C)*)C[C@H]2O[C@]1(C)n1c3ccccc3c3c4c(c5c6ccccc6n2c5c31)C(=O)NC4; Suc = O=C(CCC(=O)[*:2])[*:1]; Dap = NC[C@H](N)C(=O)O; βAla = NCCC(=O)O

Mast/stem cell growth factor receptor Kit (Homo sapiens), P10721 [D816V], sequence (P10721 whole entry D816V): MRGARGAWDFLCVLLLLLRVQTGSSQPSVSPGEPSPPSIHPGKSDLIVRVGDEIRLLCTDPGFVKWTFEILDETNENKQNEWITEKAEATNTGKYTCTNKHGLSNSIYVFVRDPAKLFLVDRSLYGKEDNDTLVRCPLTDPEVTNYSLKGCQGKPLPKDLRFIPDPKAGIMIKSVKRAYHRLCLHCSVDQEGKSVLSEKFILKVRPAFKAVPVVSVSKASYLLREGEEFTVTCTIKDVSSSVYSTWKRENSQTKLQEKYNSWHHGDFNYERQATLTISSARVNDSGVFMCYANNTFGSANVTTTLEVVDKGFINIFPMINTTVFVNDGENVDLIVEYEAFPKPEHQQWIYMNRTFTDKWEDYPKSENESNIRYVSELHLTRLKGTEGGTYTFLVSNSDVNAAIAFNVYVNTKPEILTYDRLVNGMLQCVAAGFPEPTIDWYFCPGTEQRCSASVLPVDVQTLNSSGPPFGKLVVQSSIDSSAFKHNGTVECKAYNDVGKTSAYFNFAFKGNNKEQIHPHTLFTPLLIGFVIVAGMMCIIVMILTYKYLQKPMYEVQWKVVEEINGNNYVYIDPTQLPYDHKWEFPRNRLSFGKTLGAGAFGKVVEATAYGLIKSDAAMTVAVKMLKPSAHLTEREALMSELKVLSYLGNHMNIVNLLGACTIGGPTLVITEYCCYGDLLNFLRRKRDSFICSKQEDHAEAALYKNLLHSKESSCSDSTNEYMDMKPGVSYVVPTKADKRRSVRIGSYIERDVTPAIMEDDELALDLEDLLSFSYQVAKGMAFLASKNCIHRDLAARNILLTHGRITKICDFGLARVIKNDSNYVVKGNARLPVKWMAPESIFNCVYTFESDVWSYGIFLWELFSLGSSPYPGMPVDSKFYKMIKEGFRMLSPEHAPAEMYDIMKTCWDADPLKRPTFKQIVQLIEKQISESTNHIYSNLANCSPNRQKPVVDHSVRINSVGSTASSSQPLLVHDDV
ALK tyrosine kinase receptor (Homo sapiens), sequence (Q9UM73 19-1620 limits assumed): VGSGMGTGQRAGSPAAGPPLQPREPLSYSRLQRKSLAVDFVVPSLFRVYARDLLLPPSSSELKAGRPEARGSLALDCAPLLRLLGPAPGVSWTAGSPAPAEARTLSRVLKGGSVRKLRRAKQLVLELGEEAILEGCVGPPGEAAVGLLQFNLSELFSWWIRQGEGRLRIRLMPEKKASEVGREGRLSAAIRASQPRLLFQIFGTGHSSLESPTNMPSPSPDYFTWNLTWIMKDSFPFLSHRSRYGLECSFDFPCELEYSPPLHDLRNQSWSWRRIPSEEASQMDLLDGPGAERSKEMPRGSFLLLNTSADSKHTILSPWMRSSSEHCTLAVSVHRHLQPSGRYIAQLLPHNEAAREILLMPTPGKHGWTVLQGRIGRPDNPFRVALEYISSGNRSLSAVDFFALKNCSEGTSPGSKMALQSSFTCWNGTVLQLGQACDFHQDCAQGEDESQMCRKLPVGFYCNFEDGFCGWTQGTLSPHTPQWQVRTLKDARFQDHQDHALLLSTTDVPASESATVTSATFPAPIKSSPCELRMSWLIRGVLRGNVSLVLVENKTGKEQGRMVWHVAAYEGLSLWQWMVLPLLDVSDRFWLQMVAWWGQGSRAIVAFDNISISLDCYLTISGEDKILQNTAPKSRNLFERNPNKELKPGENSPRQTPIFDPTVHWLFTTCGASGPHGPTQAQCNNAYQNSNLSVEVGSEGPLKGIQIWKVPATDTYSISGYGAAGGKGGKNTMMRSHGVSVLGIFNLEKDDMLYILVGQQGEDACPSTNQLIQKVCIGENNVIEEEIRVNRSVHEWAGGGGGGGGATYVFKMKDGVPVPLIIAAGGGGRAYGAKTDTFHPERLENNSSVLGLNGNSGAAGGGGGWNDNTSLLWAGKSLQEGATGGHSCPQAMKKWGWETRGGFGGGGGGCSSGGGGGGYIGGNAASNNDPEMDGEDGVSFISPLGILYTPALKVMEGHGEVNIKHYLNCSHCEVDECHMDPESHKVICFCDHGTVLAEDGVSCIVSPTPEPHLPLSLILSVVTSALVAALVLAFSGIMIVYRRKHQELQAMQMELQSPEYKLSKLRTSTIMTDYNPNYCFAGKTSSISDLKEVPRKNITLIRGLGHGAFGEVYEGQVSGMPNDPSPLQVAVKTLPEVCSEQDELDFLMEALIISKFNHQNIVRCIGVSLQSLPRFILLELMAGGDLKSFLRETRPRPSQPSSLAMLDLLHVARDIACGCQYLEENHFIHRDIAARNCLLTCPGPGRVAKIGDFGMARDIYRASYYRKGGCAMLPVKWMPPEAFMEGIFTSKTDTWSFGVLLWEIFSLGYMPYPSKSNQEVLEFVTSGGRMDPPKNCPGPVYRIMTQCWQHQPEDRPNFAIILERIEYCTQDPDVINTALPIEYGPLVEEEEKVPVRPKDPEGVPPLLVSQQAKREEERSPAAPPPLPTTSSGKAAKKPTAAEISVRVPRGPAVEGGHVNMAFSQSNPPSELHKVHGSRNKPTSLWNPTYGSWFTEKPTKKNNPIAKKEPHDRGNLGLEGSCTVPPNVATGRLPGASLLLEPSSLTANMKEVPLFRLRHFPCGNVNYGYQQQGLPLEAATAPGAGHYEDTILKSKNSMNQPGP

`CO[C@@H]1[C@H](N(C)C(=O)CCC(=O)NCCC(=O)NCCC(=O)NCCC(N)=O)C[C@H]2O[C@]1(C)n1c3ccccc3c3c4c(c5c6ccccc6n2c5c31)C(=O)NC4`: the Activity in assay [1] amounted to 100%; in assay [2] it was 1%.
As for `CO[C@@H]1[C@H](N(C)C(=O)CCC(=O)NCCC(=O)NCCC(=O)NCCC(=O)NCCC(=O)NCCC(=O)NCCC(=O)NCCC(=O)N[C@H]2CNC(=O)C[C@@H](C(N)=O)NC(=O)CNC(=O)[C@H](Cc3ccccc3)NC(=O)[C@H](C(C)C)NC(=O)[C@H](CCCNC(=N)N)NC(=O)[C@H](Cc3ccccc3)NC(=O)[C@H](C(C)C)NC2=O)C[C@H]2O[C@]1(C)n1c3ccccc3c3c4c(c5c6ccccc6n2c5c31)C(=O)NC4` ({Staurosporine-Suc-βAla-βAla-βAla-βAla-βAla-βAla-βAla}-[Dap]VFRVFGD-NH2; lactam 1-8), the Activity in assay [3] worked out at 100%; in assay [4], 92%; in assay [5] it was 99%; in assay [6], 90%; in assay [7] it was 100%.
